Data published in ChEMBL document CHEMBL1125218, “Substituted 2-(aminomethyl)piperidines: a novel class of selective protein kinase C inhibitors” (J Med Chem, 1991).

Legend:
[1] = target: cAMP-dependent protein kinase catalytic subunit alpha (Rattus norvegicus) (UniProt P27791); assay: In vitro inhibition of cAMP-dependent kinase Protein kinase A isolated from rat brain by 100 uM.
In short: (§1)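 PKA catalytic subunit at 4 ng/mL in 20 mM Tris with 10 μM histone, 100 μM dibutyryl-cAMP and 100 μM [³²P]ATP. Percent inhibition measured at 100 μM test compound.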

[2] = target: T1, Protein kinase C, PKC; classical (Rattus norvegicus, UniProt P05696+P68403+P63319); assay: In vitro inhibition of [32P] incorporation into histones by rat brain partially purified Protein kinase C in the presence of PMA, [Ca2+] and phosphatidylserine.
In short: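 Partially purified rat brain PKC activated by PMA, Ca²⁺ and phosphatidylserine. Read-out is inhibition of ³²P incorporation into histones. Some values are extrapolated.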

[3] = target: T2, Protein kinase C alpha type (Rattus norvegicus, UniProt P05696); assay: Effect of Phosphatidylserine on inhibition of Protein kinase C alpha
[4] = target: T2, Protein kinase C alpha type; assay: Inhibition of [3H]-phorbol dibutyrate binding to Protein kinase C alpha
[5] = target: cAMP-dependent protein kinase catalytic subunit alpha (Rattus norvegicus) (UniProt P27791); assay: (§2) Inhibition of cAMP-dependent kinase PKA(Protein kinase A) catalytic subunit at 100 uM; in short: as §1
[6] = target: T1, Protein kinase C, PKC; classical; assay: Inhibition of PMA and [Ca2+] induced 32P incorporation into histones by partially purified rat brain Protein kinase C
In short: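 Partially purified rat brain PKC activated by PMA, Ca²⁺ and phosphatidylserine. Read-out is inhibition of ³²P incorporation into histones. IC50 taken from concentration-inhibition curves run up to 100 μM inhibitor. Some values are extrapolated.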

[7] = target: cAMP-dependent protein kinase catalytic subunit alpha (Rattus norvegicus, UniProt P27791); assay: as §2
[8] = target: cAMP-dependent protein kinase catalytic subunit alpha (Rattus norvegicus) (UniProt P27791); assay: Inhibition of cAMP-dependent kinase PKA (Protein kinase A) catalytic subunit at 100 uM; in short: as §1

Row | inhibition [1] | IC50 [2] | Compound | further results
1 | 0% | 92 µM | CCCCCCCCCCCCC(=O)N1CCCCC1CNC(=O)[C@@H](N)CCC(=O)OCc1ccccc1 (some centres not stated) | 
2 | 0% | 20 µM | CCCCCCCCCCCCC(=O)N1CCCCC1CNC(=O)[C@@H](N)CCCCN (some centres not stated) | Ki [3]: 12 µM; IC50 [4]: 23 µM
3 |  |  | CCCCCCCCCCCCC(=O)N1CCCCC1CNC(=O)[C@@H](N)CC(C)C (some centres not stated) | inhibition [5]: 0%; IC50 [6]: 154 µM
4 | 0% | 34 µM | CCCCCCCCCCCCC(=O)N1CCCCC1CNC(=O)[C@H](N)CCCCN (some centres not stated) | 
5 | 0% | 72 µM | CCCCCCCCCCCCC(=O)N1CCCCC1CNC(=O)[C@@H](N)CCC(N)=O (some centres not stated) | 
6 | 0% | 51 µM | CCCCCCCCCCCCC(=O)N1CCCCC1CNC(=O)CN (configuration not stated) | 
7 | 0% | 299 µM | CCCCCCCCCCC(=O)N1CCCCC1CNC(=O)[C@@H](N)CCCCN (some centres not stated) | 
8 | 0% | 72 µM | CCCCCCCCCCCCC(=O)N1CCCCC1CNC(=O)[C@@H](N)CCCN=C(N)N (some centres not stated) | 
9 | 0% | 46 µM | CCCCCCCCCCCCCCCCC(=O)N1CCCCC1CNC(=O)[C@@H](N)CCCCN (some centres not stated) | 
10 | 0% | 48 µM | CCCCCCCCCCCCCC(=O)N1CCCCC1CNC(=O)[C@@H](N)CCCCN (some centres not stated) | 
11 | 0% | 45 µM | CCCCCCCCCCCCC(=O)N1CCCCC1CNC(=O)[C@@H](N)CO (some centres not stated) | 
12 | 0% |  | CCCCCCCCCCCCC(=O)N1CCCCC1CNC(=O)[C@@H](N)CCC(=O)O (some centres not stated) | 
13 | 0% | 52 µM | CCCCCCCCCCCCC(=O)N1CCCCC1CNC(=O)[C@H](C)N (some centres not stated) | 
14 | 0% |  | CCCCCCCCC(=O)N1CCCCC1CNC(=O)[C@@H](N)CCCCN (some centres not stated) | 
15 | 38% | 36 µM | CCCCCCCCCCCCCCCCCC(=O)N1CCCCC1CNC(=O)[C@@H](N)CCCCN (some centres not stated) | 
16 |  | 57 µM | CCCCCCCCCCCCC/C=C/[C@@H](O)[C@@H](N)CO [SPHINGOSINE] | IC50 [7]: 98 µM
17 | 0% | 102 µM | CCCCCCCCCCCC(=O)N1CCCCC1CNC(=O)[C@@H](N)CCCCN (some centres not stated) | 
18 | 0% | 45 µM | CCCCCCCCCCCCCCCC(=O)N1CCCCC1CNC(=O)[C@@H](N)CCCCN (some centres not stated) | 
19 |  |  | CCCCCCCCCCCCCCC(=O)N1CCCCC1CNC(=O)[C@@H](N)CCCCN (some centres not stated) | inhibition [5]: 0%; IC50 [6]: 38 µM
20 | 0% |  | CCCCCCC(=O)N1CCCCC1CNC(=O)[C@@H](N)CCCCN (some centres not stated) | 
21 | 0% | 60 µM | CCCCCCCCCCCCC(=O)N1CCCCC1CNC(=O)[C@@H](N)Cc1ncc[nH]1 (some centres not stated) | 
22 | 0% | 23 µM | CCCCCCCCCCCCC(=O)N1CCCCC1CNC(=O)[C@@H](N)CCCN (some centres not stated) | 
23 |  |  | CCCCCCCCCCCCCC(=O)N1CCCCC1CN (configuration not stated) | inhibition [8]: 46%; IC50 [6]: 36 µM
24 | 0% | 159 µM | CCCCCCCCCCCCC(=O)N1CCCCC1CNC(=O)[C@@H](N)CCSC (some centres not stated) | 
